Source: ChEMBL document CHEMBL1146195, “Use of novel boronic acid transition state inhibitors to probe substrate affinity in SHV-type extended-spectrum beta-lactamases” (Antimicrob Agents Chemother, 2007)
Residue numbers refer to the chain shown, from its start.

How the values were obtained:
[1] = Binding affinity at Beta-lactamase D104K expressed in Escherichia coli DH10B cells
Outline: (§1)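 Enzyme cloned in pBCSK(−), expressed in E. coli DH10B, purified, then further purified by size-exclusion HPLC; purity checked by SDS-PAGE. Ki found by competing increasing inhibitor concentrations against nitrocefin at 4–6 × Km in continuous spectrophotometric assays at room temperature. Percent inhibition was fitted to an equation using the nitrocefin Km.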

[2] = Binding affinity at Beta-lactamase D104K G238S expressed in Escherichia coli DH10B cells; outline: as §1
[3] = Binding affinity at Beta-lactamase SHV2 G238S expressed in Escherichia coli DH10B cells; outline: as §1
[4] = molecular target: T1, SHV-5 extended spectrum beta-lactamase (Escherichia coli, UniProt Q6REX6); experiment: Binding affinity at Beta-lactamase SHV5 expressed in Escherichia coli DH10B cells
T1 sequence (Q6REX6 whole entry): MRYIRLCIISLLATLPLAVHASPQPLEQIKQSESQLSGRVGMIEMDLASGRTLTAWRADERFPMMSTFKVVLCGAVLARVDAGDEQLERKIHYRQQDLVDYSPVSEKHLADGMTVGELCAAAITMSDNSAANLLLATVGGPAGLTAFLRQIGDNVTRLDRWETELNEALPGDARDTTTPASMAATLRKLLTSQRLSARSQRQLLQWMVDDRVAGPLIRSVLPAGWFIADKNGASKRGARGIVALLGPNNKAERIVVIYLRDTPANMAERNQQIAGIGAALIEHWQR
Outline: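 Purified SHV-5 enzyme, expressed in E. coli DH10B from pBCSK(−); purity checked by SDS-PAGE. Ki from continuous spectrophotometric competition assays at room temperature: increasing inhibitor concentrations against nitrocefin at 4 to 6 times its Km. Percent inhibition fitted using the nitrocefin Km. Inhibition mode from full progress curves at varied nitrocefin, without inhibitor and at two inhibitor concentrations.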

Beta-lactamase SHV-1 = molecular target: T2, Beta-lactamase SHV-1 (Escherichia coli, UniProt P0AD63); experiment: Binding affinity at Beta-lactamase SHV1 expressed in Escherichia coli DH10B cells
T2 sequence (P0AD63 whole entry): T1 sequence (Q6REX6 whole entry) with Q31L, N231T, S234G, K235E, N265S
Outline: as §1, with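 “SHV-1” for “Enzyme”, “DH10B and purified;” for “DH10B, purified, then further purified by size-exclusion HPLC;”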

Structure (SMILES) | Ki [1] [µM] | Ki [2] [µM] | Ki [3] [µM] | Ki [4] [µM] | Ki (Beta-lactamase SHV-1) [µM]
CC(C)(O/N=C(\C(=O)NCB(O)O)c1csc(N)n1)C(=O)O [CEFTAZIDIME BATSI] | 0.7 | 4.5 | 6.8 | 4.5 | 2.2
CC(=O)NCB(O)O [ACETAMIDOMETHYLBORONIC ACID] | 190 | 300 | 330 | 360 | 300
CO/N=C(\C(=O)NCB(O)O)c1csc(N)n1 [CEFOTAXIME BATSI] | 5 | 1.1 | 3.4 | 5 | 8.9
